Assay results of several laboratories.
Lines come from different studies, so protocols differ.
Target: Dual specificity mitogen-activated protein kinase kinase 7 (MAP2K7, Homo sapiens, UniProt O14733)
Residues used in one study (O14733 1-419): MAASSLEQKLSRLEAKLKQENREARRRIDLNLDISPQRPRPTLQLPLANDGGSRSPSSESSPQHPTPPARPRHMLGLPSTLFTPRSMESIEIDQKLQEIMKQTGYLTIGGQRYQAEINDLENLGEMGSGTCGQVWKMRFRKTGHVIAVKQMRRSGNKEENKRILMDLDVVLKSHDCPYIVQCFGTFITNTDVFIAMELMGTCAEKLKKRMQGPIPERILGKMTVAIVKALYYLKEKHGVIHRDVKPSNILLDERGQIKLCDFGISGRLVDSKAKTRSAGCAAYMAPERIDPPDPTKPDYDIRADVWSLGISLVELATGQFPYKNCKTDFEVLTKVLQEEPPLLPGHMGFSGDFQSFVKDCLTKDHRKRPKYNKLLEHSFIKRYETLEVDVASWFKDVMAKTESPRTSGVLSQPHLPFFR

Compound	test	setting	remaining binding
CN(C)c1nccc(-c2cnc3ncccn23)n1	binding	1 µM	88%
COc1cnc(Nc2cccc(S(N)(=O)=O)c2)nc1N1CCN(c2ccccc2)CC1	binding, competition with immobilised ligand	1 µM	97%
CCN1CCN(Cc2ccc(C(=O)Nc3ccc(C)c(Oc4ccc5c(c4)CC(=O)N5)c3)cc2C(F)(F)F)CC1	binding, competition with immobilised ligand	1 µM	97%
COc1ccnn2ncc(-c3ccnc(N(C)C)n3)c12	binding	1 µM	73%
Cc1c(NC(=O)c2cc(C(N)=O)nc3cc(F)ccc23)c(C(F)(F)F)nn1Cc1ccc(C#N)cc1	cell-free assay, competition with immobilised ligand	1 µM	79%
O=C(NCCCN1CCOCC1)c1ccc(Nc2nccc(-c3cc4ccccc4s3)n2)cc1	binding, competition with immobilised ligand	1 µM	76%
c1cncc(-c2cccc(Nc3nccc(NC4CCCCC4)n3)c2)c1	binding, competition with immobilised ligand	10 µM	100%
CC1CCCN1c1nccc(-c2cnn3ncccc23)n1 (centres unmarked)	binding	1 µM	100%
O=C(c1ccc(Nc2ncc(Cl)c(-c3cc4ccccc4s3)n2)cc1)N1CCC(N2CCCC2)CC1	binding, competition with immobilised ligand	1 µM	96%
N[C@H]1CCN(c2nccc(-c3cnn4ncccc34)n2)C1	binding	1 µM	93%
CN(C)c1ncnc(-c2ccc3nc(Nc4cc(CN5CCN(C(=O)CC(F)(F)F)CC5)ccn4)[nH]c3c2)c1Cl	cell-free assay, competition with immobilised ligand	1 µM	100%
COc1cnc(Nc2cccc(S(N)(=O)=O)c2)nc1N1CCN(c2ccccc2)C(=O)C1	binding, competition with immobilised ligand	1 µM	92%
COc1cccc(CNC(=O)c2nc3scc(COCc4ccc(C(=O)O)cc4)c3c(=O)[nH]2)c1	cell-free assay, competition with immobilised ligand	1 µM	81.2%
C[C@H]1CCN(c2nccc(-c3cnn4ncccc34)n2)C1	binding	1 µM	83%
C[C@@H](c1cccc(C#N)c1)n1cc(Cl)cc(C(N)=O)c1=N	cell-free assay, competition with immobilised ligand	1 µM	99%
O=C(c1ccc(Nc2nccc(-c3cc4ccccc4s3)n2)cc1)N1CCC(N2CCCC2)CC1	binding, competition with immobilised ligand	1 µM	26%
CN(c1ccnc(CNc2nc(Nc3ccc4c(c3)CC(=O)N4)ncc2C(F)(F)F)n1)S(C)(=O)=O	cell-free assay, competition with immobilised ligand	1 µM	73%
O=C(Nc1c[nH]nc1C(=O)NC1CCNCC1)c1cc(F)cc(F)c1	binding, competition with immobilised ligand	1 µM	86%
CN(C)c1ncc(F)c(-c2cnn3ncccc23)n1	binding	1 µM	88%
Cc1nc(N2CC[C@@H](O)C2)ncc1-c1cc(C(F)(F)F)cc2[nH]ncc12	binding, competition with immobilised ligand	1 µM	64%
